What was measured:
[1] = biological target: Tyrosine-protein kinase CSK (Homo sapiens) (UniProt P41240); experiment: Inhibition of Csk tyrosine kinase at 10 uM; parameters: scale not given: the % may be the effect or the level left
Procedure, shortened: (§1)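 Outsourced selectivity panel. Each kinase phosphorylated its own peptide or protein substrate in the presence of 10 µM compound and 10 µM ATP, within the linear time range. Activity given as mean percent of control incubations from duplicate determinations.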

[2] = Inhibition of Vascular endothelial growth factor receptor 2; parameters: species or system Homo sapiens
Procedure, shortened: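 Reaction started with 30–150 ng kinase, run 1 h at 30 °C. Peptides captured on streptavidin plates and counted. IC50 from 6–10 concentrations; ≥3 experiments in duplicate; ± SEM.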

[3] = biological target: T1, Protein kinase C gamma type (Homo sapiens, UniProt P05129); experiment: Inhibition of human Protein kinase C gamma at 10 uM; parameters: scale not given: the % may be the effect or the level left; procedure, shortened: as §1
[4] = biological target: AMP-activated protein kinase, AMPK (Homo sapiens) (UniProt P54646+O43741+P54619+Q9UGJ0+Q9Y478+Q13131+Q9UGI9); experiment: Inhibition of rat liver AMP-activated Protein Kinase at 10 uM; parameters: scale not given: the % may be the effect or the level left; details: target entry is the homologue from another species
Procedure, shortened: (§2)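 Upstate kinase selectivity panel: each kinase phosphorylated its peptide or protein substrate with 10 µM compound present and 10 µM ATP. Reactions were linear with time. Activity is reported as the mean percentage of control incubations, from duplicate determinations.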

[5] = biological target: Proto-oncogene tyrosine-protein kinase Src (Homo sapiens) (UniProt P12931); experiment: Inhibition of human Src tyrosine kinase at 10 uM; parameters: scale not given: the % may be the effect or the level left; procedure, shortened: as §2
[6] = biological target: T1, Protein kinase C gamma type; experiment: Inhibition of Protein kinase C gamma (PKC-gamma)
Procedure, shortened: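 Recombinant human PKCα, PKCγ or PKCβII (5–10 mU) phosphorylating histone H1 (0.1 mg/mL) with 33P-ATP, total ATP 10 µM. Buffer 50 mM Hepes pH 7.4 with Triton X-100, CaCl2, Mg acetate, phosphatidylserine and diacylglycerol. Run 40 min at room temperature, stopped with phosphoric acid, then P30 filter counting. IC50 from 6–10 concentrations; ≥3 experiments in duplicate; ± SEM.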

[7] = biological target: Serine/threonine-protein kinase N2 (Homo sapiens) (UniProt Q16513); experiment: Inhibition of human Protein kinase C related kinase 2 (PRK2) at 10 uM; parameters: scale not given: the % may be the effect or the level left; procedure, shortened: as §1
[8] = biological target: RAC-alpha serine/threonine-protein kinase (Homo sapiens) (UniProt P31749); experiment: Inhibition of human Protein kinase B alpha at 10 uM; parameters: scale not given: the % may be the effect or the level left; procedure, shortened: as §1
[9] = biological target: Casein kinase II (Homo sapiens) (UniProt P67870+P68400+P19784); experiment: Inhibition of human Casein kinase II at 10 uM; assay type: protein-complex assay; parameters: scale not given: the % may be the effect or the level left; procedure, shortened: as §1
[10] = biological target: Protein kinase C theta type (Homo sapiens, UniProt Q04759); experiment: Inhibition of Protein kinase C theta at 10 uM; parameters: scale not given: the % may be the effect or the level left; procedure, shortened: as §1
[11] = biological target: Inhibitor of nuclear factor kappa-B kinase subunit beta (Homo sapiens) (UniProt O14920); experiment: Inhibition of I-kappa-B-kinase beta at 10 uM; parameters: scale not given: the % may be the effect or the level left; procedure, shortened: as §1
[12] = biological target: Mitogen-activated protein kinase 11 (Homo sapiens) (UniProt Q15759); experiment: Inhibition of human Stress activated protein kinase 2b at 10 uM; parameters: scale not given: the % may be the effect or the level left; procedure, shortened: as §2
[13] = biological target: Glycogen synthase kinase-3 beta (Homo sapiens) (UniProt P49841); experiment: Inhibition of human glycogen synthase kinase-3beta (GSK3-beta) at 10 uM; parameters: scale not given: the % may be the effect or the level left; procedure, shortened: as §2
[14] = biological target: Mitogen-activated protein kinase 8 (Homo sapiens) (UniProt P45983); experiment: Inhibition of human c-Jun N-terminal kinase 1-alpha 1 at 10 uM; parameters: scale not given: the % may be the effect or the level left; procedure, shortened: as §2
[15] = biological target: MAP kinase-activated protein kinase 5 (Homo sapiens) (UniProt Q8IW41); experiment: Inhibition of human Protein kinase PRAK at 10 uM; parameters: scale not given: the % may be the effect or the level left; procedure, shortened: as §1
[16] = biological target: Ribosomal protein S6 kinase alpha-3 (Homo sapiens) (UniProt P51812); experiment: (§3) Inhibition of Ribosomal S6 kinase 3 at 10 uM; parameters: scale not given: the % may be the effect or the level left; procedure, shortened: as §1
[17] = biological target: Cyclin-dependent kinase 5/CDK5 activator 1 (Homo sapiens) (UniProt Q00535+Q15078); experiment: Inhibition of Cyclin-dependent kinase 5-p35nck5a at 10 uM; assay type: protein-complex assay; parameters: scale not given: the % may be the effect or the level left; procedure, shortened: as §1
[18] = biological target: Mitogen-activated protein kinase 1 (Homo sapiens) (UniProt P28482); experiment: Inhibition of human Mitogen-activated protein kinase 1 at 10 uM; parameters: scale not given: the % may be the effect or the level left; procedure, shortened: as §1
[19] = biological target: Dual specificity mitogen-activated protein kinase kinase 4 (Mus musculus) (UniProt P47809); experiment: Inhibition of mouse Mitogen activated protein kinase kinase 4 at 10 uM; parameters: scale not given: the % may be the effect or the level left; procedure, shortened: as §2
[20] = biological target: Mitogen-activated protein kinase 1 (Mus musculus) (UniProt P63085); experiment: Inhibition of mouse Mitogen-activated protein kinase 2 at 10 uM; parameters: scale not given: the % may be the effect or the level left; procedure, shortened: as §2
[21] = biological target: Insulin receptor (Homo sapiens) (UniProt P06213); experiment: Inhibition of Insulin receptor at 10 uM; parameters: scale not given: the % may be the effect or the level left; procedure, shortened: as §1
[22] = biological target: Ribosomal protein S6 kinase alpha-3 (Homo sapiens) (UniProt P51812); experiment: as §3; procedure, shortened: as §1
[23] = biological target: Serine/threonine-protein kinase N2 (Homo sapiens) (UniProt Q16513); experiment: Inhibition of human protein kinase C-related protein kinase 2 (PRK2) at 10 uM; parameters: scale not given: the % may be the effect or the level left; procedure, shortened: as §2
[24] = biological target: Mitogen-activated protein kinase 8 (Homo sapiens) (UniProt P45983); experiment: Inhibition of human JNK1-alpha-1 at 10 uM; parameters: scale not given: the % may be the effect or the level left; procedure, shortened: as §1

Chain of RAC-alpha serine/threonine-protein kinase (Homo sapiens) (P31749 whole entry): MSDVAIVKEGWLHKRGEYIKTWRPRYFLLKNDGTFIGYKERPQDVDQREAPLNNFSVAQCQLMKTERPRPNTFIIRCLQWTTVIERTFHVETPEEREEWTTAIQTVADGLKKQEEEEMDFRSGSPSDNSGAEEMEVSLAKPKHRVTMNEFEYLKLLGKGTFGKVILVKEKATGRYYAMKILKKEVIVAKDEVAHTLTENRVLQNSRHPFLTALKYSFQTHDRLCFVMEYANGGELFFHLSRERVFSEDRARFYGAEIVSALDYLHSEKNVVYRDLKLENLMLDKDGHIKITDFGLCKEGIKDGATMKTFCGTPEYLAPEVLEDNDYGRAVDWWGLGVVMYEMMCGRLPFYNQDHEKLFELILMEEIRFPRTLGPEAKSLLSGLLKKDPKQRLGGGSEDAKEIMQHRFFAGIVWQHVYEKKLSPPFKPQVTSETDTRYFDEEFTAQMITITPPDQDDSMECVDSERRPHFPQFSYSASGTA
Chain of Ribosomal protein S6 kinase alpha-3 (Homo sapiens) (P51812 whole entry): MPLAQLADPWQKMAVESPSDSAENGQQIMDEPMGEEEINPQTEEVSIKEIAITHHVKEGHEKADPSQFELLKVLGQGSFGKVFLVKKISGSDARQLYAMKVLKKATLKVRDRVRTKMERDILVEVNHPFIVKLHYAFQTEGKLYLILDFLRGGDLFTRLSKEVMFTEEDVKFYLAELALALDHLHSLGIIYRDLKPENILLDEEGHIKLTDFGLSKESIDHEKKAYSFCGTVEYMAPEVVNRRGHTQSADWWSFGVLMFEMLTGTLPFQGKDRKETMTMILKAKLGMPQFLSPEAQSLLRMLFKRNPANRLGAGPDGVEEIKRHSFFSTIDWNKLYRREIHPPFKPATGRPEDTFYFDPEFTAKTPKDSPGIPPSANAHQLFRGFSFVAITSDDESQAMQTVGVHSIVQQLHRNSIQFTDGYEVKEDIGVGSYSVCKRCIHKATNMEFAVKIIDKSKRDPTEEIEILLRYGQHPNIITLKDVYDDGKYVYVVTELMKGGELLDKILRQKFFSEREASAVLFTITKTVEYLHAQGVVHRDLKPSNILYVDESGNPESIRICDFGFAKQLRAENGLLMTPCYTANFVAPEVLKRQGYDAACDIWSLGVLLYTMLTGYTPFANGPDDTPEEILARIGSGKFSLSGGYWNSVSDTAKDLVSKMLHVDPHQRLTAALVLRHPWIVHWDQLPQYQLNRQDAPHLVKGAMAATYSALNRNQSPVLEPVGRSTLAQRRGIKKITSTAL
Chain of Cyclin-dependent kinase 5/CDK5 activator 1 (Homo sapiens) (Q00535 whole entry): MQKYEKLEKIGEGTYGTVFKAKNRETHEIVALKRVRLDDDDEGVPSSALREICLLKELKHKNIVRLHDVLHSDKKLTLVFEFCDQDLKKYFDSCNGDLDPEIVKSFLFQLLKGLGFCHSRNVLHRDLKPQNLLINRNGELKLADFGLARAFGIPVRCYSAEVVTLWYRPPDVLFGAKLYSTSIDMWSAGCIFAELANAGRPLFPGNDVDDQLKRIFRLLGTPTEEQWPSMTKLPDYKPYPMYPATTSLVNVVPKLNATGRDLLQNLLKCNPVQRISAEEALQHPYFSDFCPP
Chain of Cyclin-dependent kinase 5/CDK5 activator 1 (Homo sapiens) (Q15078 99-307 partner limits assumed): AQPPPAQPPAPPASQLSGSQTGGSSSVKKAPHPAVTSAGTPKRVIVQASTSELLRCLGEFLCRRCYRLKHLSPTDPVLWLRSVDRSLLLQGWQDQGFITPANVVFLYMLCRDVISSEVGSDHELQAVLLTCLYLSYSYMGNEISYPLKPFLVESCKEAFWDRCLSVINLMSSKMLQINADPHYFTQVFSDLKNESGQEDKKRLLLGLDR
Chain of Mitogen-activated protein kinase 8 (Homo sapiens) (P45983 whole entry): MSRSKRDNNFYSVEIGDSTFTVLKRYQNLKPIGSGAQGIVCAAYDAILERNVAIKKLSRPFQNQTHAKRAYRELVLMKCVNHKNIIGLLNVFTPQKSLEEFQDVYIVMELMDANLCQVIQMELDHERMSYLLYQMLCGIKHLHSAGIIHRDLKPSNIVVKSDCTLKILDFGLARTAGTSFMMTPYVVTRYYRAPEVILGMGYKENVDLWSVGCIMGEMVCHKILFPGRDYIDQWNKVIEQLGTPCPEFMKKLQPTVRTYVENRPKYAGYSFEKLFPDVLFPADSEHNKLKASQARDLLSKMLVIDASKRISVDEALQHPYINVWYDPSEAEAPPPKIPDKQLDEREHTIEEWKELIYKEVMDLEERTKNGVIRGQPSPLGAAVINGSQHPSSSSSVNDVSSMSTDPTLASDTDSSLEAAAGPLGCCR
Chain of MAP kinase-activated protein kinase 5 (Homo sapiens) (Q8IW41 whole entry): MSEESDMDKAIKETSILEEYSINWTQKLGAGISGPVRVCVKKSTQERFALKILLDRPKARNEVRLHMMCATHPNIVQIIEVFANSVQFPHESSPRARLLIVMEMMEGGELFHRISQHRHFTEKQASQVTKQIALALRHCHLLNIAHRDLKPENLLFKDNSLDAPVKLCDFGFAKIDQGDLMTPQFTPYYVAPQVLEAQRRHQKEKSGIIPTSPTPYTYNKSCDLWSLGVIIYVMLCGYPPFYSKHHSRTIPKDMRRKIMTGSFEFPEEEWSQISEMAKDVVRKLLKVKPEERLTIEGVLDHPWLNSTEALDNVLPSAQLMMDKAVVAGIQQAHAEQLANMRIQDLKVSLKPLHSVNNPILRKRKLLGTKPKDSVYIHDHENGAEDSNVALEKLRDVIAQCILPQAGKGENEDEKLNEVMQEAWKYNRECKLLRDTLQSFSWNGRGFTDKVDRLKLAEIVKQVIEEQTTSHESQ
Chain of Mitogen-activated protein kinase 1 (Mus musculus) (P63085 whole entry): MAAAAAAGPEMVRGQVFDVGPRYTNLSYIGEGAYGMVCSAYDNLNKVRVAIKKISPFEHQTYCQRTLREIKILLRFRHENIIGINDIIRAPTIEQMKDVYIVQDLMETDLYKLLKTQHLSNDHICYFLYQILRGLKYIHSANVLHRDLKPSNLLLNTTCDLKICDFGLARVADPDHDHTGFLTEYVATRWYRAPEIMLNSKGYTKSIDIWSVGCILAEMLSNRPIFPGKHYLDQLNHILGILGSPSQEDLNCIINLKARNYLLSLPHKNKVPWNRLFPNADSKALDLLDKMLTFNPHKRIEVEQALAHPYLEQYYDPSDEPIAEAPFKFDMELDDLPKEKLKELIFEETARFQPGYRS
Chain of Dual specificity mitogen-activated protein kinase kinase 4 (Mus musculus) (P47809 whole entry): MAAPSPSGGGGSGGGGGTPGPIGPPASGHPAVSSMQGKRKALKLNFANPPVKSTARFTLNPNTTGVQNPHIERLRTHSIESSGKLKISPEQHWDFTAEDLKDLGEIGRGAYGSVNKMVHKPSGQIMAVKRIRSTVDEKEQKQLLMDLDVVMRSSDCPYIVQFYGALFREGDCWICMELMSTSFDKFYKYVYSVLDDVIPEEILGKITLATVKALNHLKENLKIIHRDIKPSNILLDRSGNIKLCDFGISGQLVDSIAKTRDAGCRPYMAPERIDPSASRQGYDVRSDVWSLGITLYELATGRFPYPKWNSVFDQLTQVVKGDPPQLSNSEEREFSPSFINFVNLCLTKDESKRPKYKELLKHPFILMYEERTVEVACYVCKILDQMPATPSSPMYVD
Chain of Mitogen-activated protein kinase 11 (Homo sapiens) (Q15759 whole entry): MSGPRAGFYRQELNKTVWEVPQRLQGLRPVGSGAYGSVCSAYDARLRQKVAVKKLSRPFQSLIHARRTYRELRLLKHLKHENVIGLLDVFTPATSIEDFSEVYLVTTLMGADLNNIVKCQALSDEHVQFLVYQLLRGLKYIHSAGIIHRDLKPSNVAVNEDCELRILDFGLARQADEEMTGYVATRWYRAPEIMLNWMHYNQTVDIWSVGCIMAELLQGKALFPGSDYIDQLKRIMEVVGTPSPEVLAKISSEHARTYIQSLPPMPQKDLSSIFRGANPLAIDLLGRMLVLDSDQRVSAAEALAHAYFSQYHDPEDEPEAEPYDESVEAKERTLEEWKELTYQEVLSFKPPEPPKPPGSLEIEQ
Chain of Glycogen synthase kinase-3 beta (Homo sapiens) (P49841 whole entry, looked up): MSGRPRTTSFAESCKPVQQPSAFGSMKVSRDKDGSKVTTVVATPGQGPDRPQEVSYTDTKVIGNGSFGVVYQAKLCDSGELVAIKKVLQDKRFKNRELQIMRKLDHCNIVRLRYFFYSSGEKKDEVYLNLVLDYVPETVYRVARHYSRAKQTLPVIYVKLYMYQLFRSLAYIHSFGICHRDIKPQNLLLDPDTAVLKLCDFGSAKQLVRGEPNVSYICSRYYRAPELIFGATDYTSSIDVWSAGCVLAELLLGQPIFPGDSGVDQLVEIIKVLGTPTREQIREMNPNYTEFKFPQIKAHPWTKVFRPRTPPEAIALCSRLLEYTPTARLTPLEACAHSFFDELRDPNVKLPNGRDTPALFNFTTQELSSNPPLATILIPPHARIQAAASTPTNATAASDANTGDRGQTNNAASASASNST

Activity [1]	IC50 [2]	Activity [3]	Activity [4]	Activity [5]	IC50 [6]	Activity [8]	Activity [9]	Activity [10]	Activity [11]	Activity [12]	Activity [13]	Activity [15]	Activity [17]	Activity [19]	Activity [20]	other results	SMILES
84%	> 10 µM	77%	88%	90%	> 10 µM	97%	105%	71%	97%	105%	0%	88%	82%	110%	85%	Activity [7]: 92%; Activity [14]: 78%; Activity [16]: 21%; Activity [18]: 106%	O=C1NC(=O)C2=C1c1cn(c3ncccc13)CCOCCOCCOCCn1cc2c2cccnc21
103%	> 10 µM	96%	99%	89%	> 10 µM	102%	102%	88%	101%	104%	0%	102%	105%	107%	88%	Activity [21]: 92%; Of control [22]: 63%; Activity [23]: 104%; Activity [24]: 98%	O=C1NC(=O)C2=C1c1cn(c3ncccc13)CCOCCOCCOCCOCCn1cc2c2cccnc21
